Measurements taken from ChEMBL document CHEMBL1122777, “Effect of tellurium position on the myocardial uptake of radioiodinated 18-iodotellura-17-octadecenoic acid analogues” (1984).

Columns and labels:
Rattus norvegicus [1] = assay: Liver uptake after 1d was determined in female Fischer rats after [125I]-labeled compound complexed with bovine serum albumin was injected intravenously; format: functional
In short: (§1)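 Female Fischer 344 rats (fed ad libitum) under ether anaesthesia received the ¹²⁵I fatty acid in a lateral tail vein. Dose was ~3.8–4.8 μCi per rat (sp act ~125–240 mCi/mmol), given in 0.5 mL 6% bovine albumin (final ethanol 10%) after filtration. Four rats per time point were used. Tissue radioactivity is % injected dose/g, mean with range, calculated against standards of the injected solution.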

Rattus norvegicus [2] = assay: Liver uptake after 30 min was determined in female Fischer rats after [125I]-labeled compound complexed with bovine serum albumin was injected intravenously; format: functional; in short: as §1
Rattus norvegicus [3] = assay: Liver uptake after 4 hr was determined in female Fischer rats after [125I]-labeled compound complexed with bovine serum albumin was injected intravenously; format: functional; in short: as §1
Rattus norvegicus [4] = assay: Liver uptake after 5 min was determined in female Fischer rats after [125I]-labeled compound complexed with bovine serum albumin was injected intravenously; format: functional; in short: as §1
Rattus norvegicus [5] = assay: Liver uptake after 60 min was determined in female Fischer rats after [125I]-labeled compound complexed with bovine serum albumin was injected intravenously; format: functional; in short: as §1
Rattus norvegicus [6] = assay: Uptake in lungs after 1 day was determined in female Fischer rats after [125I]-labeled compound complexed with bovine serum albumin was injected intravenously; format: functional
In short: (§2)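 Female Fischer 344 rats with free access to food and water. The 125I-labelled fatty acid (~3.8–4.8 μCi; sp act. ~125–240 mCi/mmol) was complexed with 6% bovine serum albumin (10% final ethanol), filtered, and 0.5 mL was injected via a lateral tail vein under ether anaesthesia. Four rats per time point. Values are mean % injected dose/g, calculated against injectate standards. Thyroid weight was taken as 7.5 mg/100 g body weight.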

Rattus norvegicus [7] = assay: Uptake in lungs after 30 min was determined in female Fischer rats after [125I]-labeled compound complexed with bovine serum albumin was injected intravenously; format: functional; in short: as §2
Rattus norvegicus [8] = assay: Uptake in lungs after 4 hr was determined in female Fischer rats after [125I]-labeled compound complexed with bovine serum albumin was injected intravenously; format: functional; in short: as §2
Rattus norvegicus [9] = assay: Uptake in lungs after 5 min was determined in female Fischer rats after [125I]-labeled compound complexed with bovine serum albumin was injected intravenously; format: functional; in short: as §2
Rattus norvegicus [10] = assay: Uptake in lungs after 60 min was determined in female Fischer rats after [125I]-labeled compound complexed with bovine serum albumin was injected intravenously; format: functional; in short: as §2
Rattus norvegicus [11] = assay: Thyroid uptake after 5 min was determined in female Fischer rats after [125I]-labeled compound complexed with bovine serum albumin was injected intravenously; format: functional; in short: as §2
Rattus norvegicus [12] = assay: Heart uptake after 60 min was determined in female Fischer rats after [125I]-labeled compound complexed with bovine serum albumin was injected intravenously; format: functional; in short: as §1
Rattus norvegicus [13] = assay: Kidney uptake after 5 min was determined in female Fischer rats after [125I]-labeled compound complexed with bovine serum albumin was injected intravenously; format: functional; in short: as §1
Rattus norvegicus [14] = assay: Blood uptake after 1d was determined in female Fischer rats after [125I]-labeled compound complexed with bovine serum albumin was injected intravenously; format: functional; in short: as §1
Rattus norvegicus [15] = assay: Blood uptake after 30 min was determined in female Fischer rats after [125I]-labeled compound complexed with bovine serum albumin was injected intravenously; format: functional; in short: as §1
Rattus norvegicus [16] = assay: Blood uptake after 4 hr was determined in female Fischer rats after [125I]-labeled compound complexed with bovine serum albumin was injected intravenously; format: functional; in short: as §1
Rattus norvegicus [17] = assay: Blood uptake after 5 min was determined in female Fischer rats after [125I]-labeled compound complexed with bovine serum albumin was injected intravenously; format: functional; in short: as §1
Rattus norvegicus [18] = assay: Blood uptake after 60 min was determined in female Fischer rats after [125I]-labeled compound complexed with bovine serum albumin was injected intravenously; format: functional; in short: as §1
Rattus norvegicus [19] = assay: Heart uptake after 1d was determined in female Fischer rats after [125I]-labeled compound complexed with bovine serum albumin was injected intravenously; format: functional; in short: as §1
Rattus norvegicus [20] = assay: Heart uptake after 30 min was determined in female Fischer rats after [125I]-labeled compound complexed with bovine serum albumin was injected intravenously; format: functional; in short: as §1
Rattus norvegicus [21] = assay: Heart uptake after 5 min was determined in female Fischer rats after [125I]-labeled compound complexed with bovine serum albumin was injected intravenously; format: functional; in short: as §1
[22] = Ratio of heart to blood uptake after 120 min was determined in female Fischer rats after [125I]-labeled compound complexed with bovine serum albumin was injected intravenously; format: functional
In short: (§3)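 Female Fischer 344 rats (food and water ad libitum) given the 125I-labelled fatty acid in 6% bovine albumin with 10% final ethanol, filtered, 0.5 mL into a lateral tail vein under ether anaesthesia. Four rats per time point. Tissue activity expressed as % injected dose/g against assayed injectate standards. Mean heart/tissue ratios were calculated from mean %ID/g values.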

[23] = Ratio of heart to blood uptake after 240 min was determined in female Fischer rats after [125I]-labeled compound complexed with bovine serum albumin was injected intravenously; format: functional; in short: as §3
[24] = Ratio of heart to blood uptake after 30 min was determined in female Fischer rats after [125I]-labeled compound complexed with bovine serum albumin was injected intravenously; format: functional; in short: as §3
[25] = Ratio of heart to blood uptake after 5 min was determined in female Fischer rats after [125I]-labeled compound complexed with bovine serum albumin was injected intravenously; format: functional; in short: as §3
[26] = Ratio of heart to blood uptake after 60 min was determined in female Fischer rats after [125I]-labeled compound complexed with bovine serum albumin was injected intravenously; format: functional; in short: as §3
[27] = Ratio of heart to kidneys uptake after 120 min was determined in female Fischer rats after [125I]-labeled compound complexed with bovine serum albumin was injected intravenously; format: functional, Heart/Kidney; in short: as §3
[28] = Ratio of heart to kidneys uptake after 240 min was determined in female Fischer rats after [125I]-labeled compound complexed with bovine serum albumin was injected intravenously; format: functional, Heart/Kidney; in short: as §3
[29] = Ratio of heart to kidneys uptake after 30 min was determined in female Fischer rats after [125I]-labeled compound complexed with bovine serum albumin was injected intravenously; format: functional, Heart/Kidney; in short: as §3
[30] = Ratio of heart to kidneys uptake after 5 min was determined in female Fischer rats after [125I]-labeled compound complexed with bovine serum albumin was injected intravenously; format: functional, Heart/Kidney; in short: as §3
[31] = Ratio of heart to kidneys uptake after 60 min was determined in female Fischer rats after [125I]-labeled compound complexed with bovine serum albumin was injected intravenously; format: functional, Heart/Kidney; in short: as §3
[32] = Ratio of heart to liver uptake after 120 min was determined in female Fischer rats after [125I]-labeled compound complexed with bovine serum albumin was injected intravenously; format: functional; in short: as §3
[33] = Ratio of heart to liver uptake after 5 min was determined in female Fischer rats after [125I]-labeled compound complexed with bovine serum albumin was injected intravenously; format: functional; in short: as §3
[34] = Ratio of heart to liver uptake after 60 min was determined in female Fischer rats after [125I]-labeled compound complexed with bovine serum albumin was injected intravenously; format: functional; in short: as §3
[35] = Ratio of heart to liver uptake after 240 min was determined in female Fischer rats after [125I]-labeled compound complexed with bovine serum albumin was injected intravenously; format: functional; in short: as §3
[36] = Ratio of heart to lungs uptake after 120 min was determined in female Fischer rats after [125I]-labeled compound complexed with bovine serum albumin was injected intravenously; format: functional; in short: as §3
[37] = Ratio of heart to lungs uptake after 240 min was determined in female Fischer rats after [125I]-labeled compound complexed with bovine serum albumin was injected intravenously; format: functional; in short: as §3
[38] = Ratio of heart to lungs uptake after 30 min was determined in female Fischer rats after [125I]-labeled compound complexed with bovine serum albumin was injected intravenously; format: functional; in short: as §3
[39] = Ratio of heart to lungs uptake after 5 min was determined in female Fischer rats after [125I]-labeled compound complexed with bovine serum albumin was injected intravenously; format: functional; in short: as §3
[40] = Ratio of heart to lungs uptake after 60 min was determined in female Fischer rats after [125I]-labeled compound complexed with bovine serum albumin was injected intravenously; format: functional; in short: as §3
[41] = Ratio of heart to liver uptake after 30 min was determined in female Fischer rats after [125I]-labeled compound complexed with bovine serum albumin was injected intravenously; format: functional; in short: as §3
Rattus norvegicus [42] = assay: Heart uptake after 4 hr was determined in female Fischer rats after [125I]-labeled compound complexed with bovine serum albumin was injected intravenously; format: functional; in short: as §1
Rattus norvegicus [43] = assay: Heart uptake after 120 min was determined in female Fischer rats after [125I]-labeled compound complexed with bovine serum albumin was injected intravenously; format: functional; in short: as §1
Rattus norvegicus [44] = assay: Heart uptake after 240 min was determined in female Fischer rats after [125I]-labeled compound complexed with bovine serum albumin was injected intravenously; format: functional; in short: as §1

SMILES: O=C(O)CCC[Te]CCCCCCCCCCC/C=C/I
- Injected dose/g (Rattus norvegicus [1]): 3.64%
- Injected dose/g (Rattus norvegicus [2]): 5.53%
- Injected dose/g (Rattus norvegicus [3]): 4.76%
- Injected dose/g (Rattus norvegicus [4]): 6.56%
- Injected dose/g (Rattus norvegicus [5]): 7.33%
- Injected dose/g (Rattus norvegicus [6]): 0.71%
- Injected dose/g (Rattus norvegicus [7]): 1.54%
- Injected dose/g (Rattus norvegicus [8]): 0.92%
- Injected dose/g (Rattus norvegicus [9]): 1.47%
- Injected dose/g (Rattus norvegicus [10]): 1.16%
- Injected dose/g (Rattus norvegicus [11]): 6.03%
- Injected dose/g (Rattus norvegicus [12]): 4.33%
- Injected dose/g (Rattus norvegicus [13]): 1.02%
- Injected dose/g (Rattus norvegicus [14]): 0.18%
- Injected dose/g (Rattus norvegicus [15]): 0.16%
- Injected dose/g (Rattus norvegicus [16]): 0.19%
- Injected dose/g (Rattus norvegicus [17]): 0.11%
- Injected dose/g (Rattus norvegicus [18]): 0.19%
- Injected dose/g (Rattus norvegicus [19]): 3.96%
- Injected dose/g (Rattus norvegicus [20]): 4.64%
- Injected dose/g (Rattus norvegicus [21]): 3.99%
- Ratio [22]: 20
- Ratio [23]: 18
- Ratio [24]: 30
- Ratio [25]: 37
- Ratio [26]: 23
- Ratio [27]: 4
- Ratio [28]: 4.3
- Ratio [29]: 4.6
- Ratio [30]: 3.9
- Ratio [31]: 3.7
- Ratio [32]: 0.74
- Ratio [33]: 0.6
- Ratio [34]: 0.59
- Ratio [35]: 0.75
- Ratio [36]: 3.6
- Ratio [37]: 3.9
- Ratio [38]: 3
- Ratio [39]: 2.7
- Ratio [40]: 3.7
- Ratio [41]: 0.84
- Injected dose/g (Rattus norvegicus [42]): 3.57%

SMILES: O=C(O)CCCCCCCCCCC[Te]CCC/C=C/I
- Injected dose/g (Rattus norvegicus [12]): 1.81%
- Injected dose/g (Rattus norvegicus [43]): 1.03%
- Injected dose/g (Rattus norvegicus [44]): 0.76%
- Injected dose/g (Rattus norvegicus [20]): 1.52%
- Injected dose/g (Rattus norvegicus [21]): 1.46%
- Ratio [22]: 1.5
- Ratio [23]: 1.2
- Ratio [24]: 2.5
- Ratio [25]: 8
- Ratio [26]: 2.6
- Ratio [27]: 1.1
- Ratio [28]: 1.9
- Ratio [29]: 1.5
- Ratio [30]: 1.5
- Ratio [31]: 1.6
- Ratio [32]: 0.42
- Ratio [33]: 0.17
- Ratio [34]: 0.41
- Ratio [35]: 0.39
- Ratio [36]: 1.3
- Ratio [37]: 1.1
- Ratio [38]: 1.7
- Ratio [39]: 1.6
- Ratio [40]: 1.6
- Ratio [41]: 0.29

SMILES: O=C(O)CCCCC[Te]CCCCCCCCC/C=C/I
- Injected dose/g (Rattus norvegicus [12]): 2.96%
- Injected dose/g (Rattus norvegicus [43]): 2.86%
- Injected dose/g (Rattus norvegicus [44]): 2.37%
- Injected dose/g (Rattus norvegicus [20]): 2.78%
- Injected dose/g (Rattus norvegicus [21]): 3.47%
- Ratio [22]: 12
- Ratio [23]: 8
- Ratio [24]: 13
- Ratio [25]: 13
- Ratio [26]: 13
- Ratio [27]: 3.3
- Ratio [28]: 3.1
- Ratio [29]: 3.1
- Ratio [30]: 3.3
- Ratio [31]: 3.1
- Ratio [32]: 0.59
- Ratio [33]: 0.56
- Ratio [34]: 0.55
- Ratio [35]: 0.54
- Ratio [36]: 2.9
- Ratio [37]: 2.8
- Ratio [38]: 2.9
- Ratio [39]: 2.7
- Ratio [40]: 2.9
- Ratio [41]: 0.49
